SMILES strings stand for the structures. In brackets after ≈: the same amount, converted by molar mass. Activity calls are given as the source filed them. The rule behind the calls is not given here. Residues, ends and D or L forms follow the SMILES beside them.

Data set [1] concerns Human alphaherpesvirus 1. Nature of the data set: Antiviral activity against HSV1 ATCC VR260 by colorimetry. It is filed as functional, organism-based. A digest of the protocol: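 HSV-1 strain ATCC VR 260; colorimetric method; compounds tested at 50 μg/mL; acyclovir as positive control.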
Data set [2] relates to Candida albicans. The data set can be described thus: Antimicrobial activity against Candida albicans ATCC 90028 by tetrazolium/formazan assay. Type of data set: functional, organism-based. A digest of the protocol: (§1)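 Candida albicans ATCC 90028 tested by tetrazolium/formazan assay; compounds at 50 μg/mL.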
The species named for data set [3] is Gallus gallus. Nature of the data set: Inhibition of blebbistatin-induced neurite outgrowth in chicken medulla neurons at 50 uM after 24 hrs. Type of data set: functional.
For data set [4], the system named is IPC-298. Nature of the data set: Cytotoxicity against human IPC298 cells assessed as apoptotic cell nuclei level at 50 uM after 2 days. Type of data set: functional, cell-based. In short, it runs like this:
(§2)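 IPC-298 melanoma cells grown in DMEM/Ham's F12 with stabilized L-glutamine, 10% heat-inactivated FCS, penicillin/streptomycin. Plated at 100 000 cells per cm², cultured with or without compound (10 and 50 μM) for 2 days. Viable cells counted on phase-contrast digital pictures as cells per 0.36 mm². Debris and apoptotic nuclei judged by microscopy.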

The next data set concerns Plasmodium falciparum. The data set can be described thus: Antimalarial activity against multidrug-resistant Plasmodium falciparum K1 at 10 ug/mL. It is filed as functional, organism-based. In short, it runs like this:
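P. falciparum K1 maintained in continuous culture; in vitro activity quantified by microculture radioisotope technique; compounds tested at 10 μg/mL.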

Data set [5] concerns IPC-298. The data set can be described thus: Cytotoxicity against human IPC298 cells assessed as cell debris level at 50 uM after 2 days. It is filed as functional, cell-based. A digest of the protocol: as §2
Data set [6] can be described thus: Toxicity against E7 chicken spinal cord neurons assessed as effect on cell viability at 50 uM after 2 days. Set-up: species or system Gallus gallus. The following applies: 48 h.
In data set [7] the test system is Human alphaherpesvirus 1. The data set can be described thus: Antiviral activity against HSV1 ATCC VR260 at 50 ug/mL by colorimetry. Type of data set: functional, organism-based. In short, it runs like this:
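Against HSV-1 strain ATCC VR 260, colorimetric method; compounds at 50 μg/mL; acyclovir as positive control.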

The next data set is filed under the species Homo sapiens. The data set can be described thus: Effect on cell viability of human Capan II cells assessed as cell morphology changes at 50 uM after 20 h.
For another data set, the system named is Capan-2. The data set can be described thus: Inhibition of cell migration of human Capan 2 cells at 50 uM after 20 h by scratch migration assay. The following applies: Capan-2, 20 h.
Data set [8] can be described thus: Toxicity against chicken medulla neurons assessed as effect on cell viability at 50 uM after 24 hrs. Set-up: species or system Gallus gallus.
For data set [9], the species on record is Gallus gallus. The data set can be described thus: Inhibition of neurite outgrowth in E7 chicken spinal cord neurons at 50 uM after 2 days. It is filed as functional. A digest of the protocol: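 Spinal cord (anterior) from 7-day chicken embryos dissociated with trypsin/DNAseI at 37 °C for 20 min, washed in HEPES-buffered medium. 50 000 cells plated per 1 cm² on polylysine/fibronectin coating in HBM with 10% FCS at 37 °C, no CO₂. Cultured with or without compound (10 or 50 μM) for 2 days; neurites scored by phase-contrast microscopy.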

The subject of data set [10] is IPC-298. The data set can be described thus: Antiproliferative activity against human IPC298 cells assessed as cell density at 50 uM after 2 days. Type of data set: functional. A digest of the protocol: as §2
Data set [11] deals with Candida albicans. Nature of the data set: Antimicrobial activity against Candida albicans ATCC 90028 at 50 ug/mL by tetrazolium/formazan assay. It is filed as functional, organism-based. In short, it runs like this:
as §1

Data set [12] concerns Mycobacterium tuberculosis. The data set can be described thus: Antimycobacterial activity.

As to `Nc1nc2c(ncn2COCCO)c(=O)[nH]1` [ACYCLOVIR], the half-inhibitory concentration (IC50) with Human alphaherpesvirus 1 [1] came out at 0.5 µg/mL (≈ 2.22 µM).

In turn, `C[C@@H]1[C@H](O)[C@@H](C)/C=C/C=C/C=C/C=C/C=C/C=C/C=C/[C@H](O[C@@H]2O[C@H](C)[C@@H](O)[C@H](N)[C@@H]2O)C[C@@H]2O[C@](O)(C[C@@H](O)C[C@@H](O)[C@H](O)CC[C@@H](O)C[C@@H](O)CC(=O)O[C@H]1C)C[C@H](O)[C@H]2C(=O)O` [AMPHOTERICIN B] yielded a 50% inhibitory concentration (IC50) with Candida albicans [2] of 0.08 µg/mL (≈ 0.0866 µM).

With `CC(C)C[C@@H]1NC(=O)CNC(=O)[C@H](Cc2c[nH]c3ccccc23)NC(=O)[C@@H]2CCCN2C(=O)[C@H]([C@@H](C)O)NC(=O)[C@H](CC(C)C)NC(=O)[C@H](CC(C)C)NC1=O` [INTEGERRIMIDE A] (cyclo(GLLLTPW)), the outcome in the data set filed under Gallus gallus [3] and in the data set filed under Gallus gallus [9] was Active. Moreover, the result with IPC-298 [4], in the data set on Plasmodium falciparum, with IPC-298 [5], in the data set on Human alphaherpesvirus 1 [7], in the data set listed under Homo sapiens and in the data set on Candida albicans [11] was inactive. Also, the Activity result was “Non-toxic” in [6], “Non-toxic” in data set [8] and 40% with IPC-298 [10]. In addition, the inhibition at 50 µM in the data set on Capan-2 worked out at 30%.

For the molecule `CC(C)C[C@@H]1NC(=O)[C@H](C)NC(=O)[C@H](Cc2c[nH]c3ccccc23)NC(=O)[C@@H]2CCCN2C(=O)[C@H](CO)NC(=O)[C@H](C(C)C)NC(=O)[C@H](CC(C)C)NC1=O` [INTEGERRIMIDE B] (cyclo(ALLVSPW)), the result in the data set on IPC-298 [4], in the data set with Plasmodium falciparum, in the data set on IPC-298 [5], with Human alphaherpesvirus 1 [7], in the data set listed under Homo sapiens and in the data set with Candida albicans [11] was inactive. The Activity result in data set [6] is reported as “Non-toxic”; in data set [8], “Non-toxic”; in the data set on IPC-298 [10], 40%. In the data set with Capan-2, this molecule gave an inhibition at 50 µM of 20%. Moreover, the outcome in the data set filed under Gallus gallus [9] was Active.

Turning to `NNC(=O)c1ccncc1` [ISONIAZID], it took 0.1 µg/mL (≈ 0.729 µM) to inhibit growth in [12] (MIC).

As for `NC[C@H]1O[C@H](O[C@H]2[C@H](O)[C@@H](O[C@H]3O[C@H](CO)[C@@H](O)[C@H](N)[C@H]3O)[C@H](N)C[C@@H]2N)[C@H](O)[C@@H](O)[C@@H]1O` [KANAMYCIN], the MIC in data set [12] amounted to 2.5 µg/mL (≈ 5.16 µM). Against the preceding molecule, the MIC is about 25-fold higher.

In [12], `CO[C@H]1/C=C/O[C@@]2(C)Oc3c(C)c(O)c4c(O)c(c(/C=N/N5CCN(C)CC5)c(O)c4c3C2=O)NC(=O)/C(C)=C\C=C\[C@H](C)[C@H](O)[C@@H](C)[C@@H](O)[C@@H](C)[C@H](OC(C)=O)[C@@H]1C` [RIFAMPIN] had a minimum inhibitory concentration (MIC) of 0.0023 µg/mL (≈ 0.00279 µM).

Source of the values: ChEMBL document CHEMBL1158078, “Integerrimides A and B, cyclic heptapeptides from the latex of Jatropha integerrima” (J Nat Prod, 2006).
